Experimental findings from PubChem BioAssay are described below.

Calls of active or inactive are those of the source.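 How the source made its calls, unless noted: active means inhibition above 20% together with a positive visual image hit; inconclusive means visual image hit but inhibition not above 20%; inactive means no visual image hit.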

The nature of assay [1]: inhibitors of TNFa-induced NFkB p65 translocation, primary screen, imaging, HUVEC, MLSMR starter and 10KST1 sets (AID 438).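 Further: compound added about 3h40 before a 20 min TNFalpha stimulation.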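 On inhibition: signal is the nuclear over cytoplasmic p65 intensity ratio per well.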 Particulars: HUVEC TNFa-induced p65 nuclear translocation; cell count: measured here: nuclei count (cytotoxicity indicator), at 2.08 µM; inhibition: at 2 µM, stronger effect = higher value, 0% TNFa-plus-vehicle, 100% no-TNFa wells.
A short description of assay [2]: endothelial E-selectin expression blockers – imaging, HUVEC, immunofluorescence, MLSMR starter and 10KST1 sets, primary screen (AID 487;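 active means visually confirmed hit in the image check and inhibition above 20%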;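 on inhibition: signal is fraction of cell area covered by stained E-selectin grains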;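 on nuclei count: 100% = median nuclei count of all wells on the same plate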). Conditions: HUVEC TNFalpha-induced E-selectin immunofluorescence imaging, at 2 µM; inhibition: stronger effect = higher value; nuclei count: measured here: cell number, toxicity.
Assay [3] is described as follows: Primary imaging screen for DUSP6 inhibitors that restore phospho-Erk in transfected HeLa cells, chemical complementation (AID 609;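 active means compounds giving at least 50% inhibition in the cell-based MKP-3 phosphatase rescue imaging test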;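 on inhibition: phospho-Erk level distribution per well compared with pooled transfected vehicle control wells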). Particulars: HeLa MKP-3 transfected, phospho-Erk imaging KS statistic, at 10 µM, cells stimulated with TPA for 15 min.
Assay [4] concerns the target Dual specificity protein phosphatase 6 (Homo sapiens) (UniProt Q16828). Described as above. Conditions: HeLa MKP-3 transfected, phospho-Erk imaging KS statistic; at 10 µM; stronger effect = higher value; cells stimulated with TPA for 15 min.
For assay [5], the target named is Voltage-gated potassium channel subunit beta-2 (Rattus norvegicus) (UniProt P62483). In words: inhibitors of rat Kvbeta2 reductase activity – biochemical, NADPH fluorescence, primary screen (AID 622;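 active means fluorescence slope higher than the sample average by over 3 SD, cut at about -0.22 in these data, passing the limit was not always enough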;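 further: slope of raw intensity against log time taken from 70 to 1610 s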). Conditions: recombinant KvBeta, 4-cyanobenzaldehyde reduction, at 10 µM, stronger effect = higher value.
Voltage-gated potassium channel subunit beta-2 (Rattus norvegicus), sequence (P62483 whole entry, looked up): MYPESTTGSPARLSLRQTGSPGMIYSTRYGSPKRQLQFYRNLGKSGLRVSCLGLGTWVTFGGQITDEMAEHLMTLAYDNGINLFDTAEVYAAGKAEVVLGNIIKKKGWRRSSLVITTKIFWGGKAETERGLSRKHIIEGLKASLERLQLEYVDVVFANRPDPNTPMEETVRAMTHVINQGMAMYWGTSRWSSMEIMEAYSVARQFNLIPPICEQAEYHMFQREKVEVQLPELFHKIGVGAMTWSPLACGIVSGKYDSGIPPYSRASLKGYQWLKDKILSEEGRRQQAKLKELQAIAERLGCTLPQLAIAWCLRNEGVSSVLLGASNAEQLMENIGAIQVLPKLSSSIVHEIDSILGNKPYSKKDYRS
Assay [6] shares this target. Nature of the assay: enhancers of rat Kvbeta2 NADPH turnover – biochemical, NADPH fluorescence, primary screen (AID 623;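 active means NADPH fluorescence slope more negative than the mean of all samples by about 3 SD, 99.7% confidence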;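 further: fluorescence intensity change per second fitted from 20 to 320 s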). Particulars: Recombinant KvBeta, NADPH fluorescence decrease slope, 10 min; at 10 µM; stronger effect = lower value.
In assay [7] the target is Muscarinic acetylcholine receptor M4 (Homo sapiens) (UniProt P08173). In words: M4-linked GIRK flux change, two-sided – cell-based, HEK293 M4/GIRK, thallium flux, BTC-AM, M4 allosteric agonist project, primary screen (AID 625;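 active means fluorescence slope after compound addition differing from the mean of all tested samples at 99.7% confidence, mostly higher but some lower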;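 further: thallium influx through GIRK channels coupled to M4 in HEK293 cells with BTC-AM dye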). Particulars: at 10 µM, actives lie on both sides. Put shortly: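 Assay system: HEK293 cells with M4 receptor and GIRK channels / Controls: carbachol and DMSO controls / Schedule: 1 h dye loading, 2 min kinetic read / Technique: kinetic fluorescence with BTC-AM dye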
Muscarinic acetylcholine receptor M4 (Homo sapiens), sequence (P08173 whole entry, looked up): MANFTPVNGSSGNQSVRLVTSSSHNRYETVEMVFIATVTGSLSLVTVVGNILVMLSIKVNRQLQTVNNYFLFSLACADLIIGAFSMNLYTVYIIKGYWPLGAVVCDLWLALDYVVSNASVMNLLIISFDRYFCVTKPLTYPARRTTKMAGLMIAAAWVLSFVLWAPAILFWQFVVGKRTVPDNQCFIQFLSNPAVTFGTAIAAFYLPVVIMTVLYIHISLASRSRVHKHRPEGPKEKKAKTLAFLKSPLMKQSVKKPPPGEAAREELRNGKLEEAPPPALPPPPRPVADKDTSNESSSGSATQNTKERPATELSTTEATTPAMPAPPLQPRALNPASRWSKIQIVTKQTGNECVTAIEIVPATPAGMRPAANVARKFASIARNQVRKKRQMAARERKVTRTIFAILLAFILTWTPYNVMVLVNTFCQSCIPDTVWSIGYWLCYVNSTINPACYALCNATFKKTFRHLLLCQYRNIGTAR

Assay [8] is described as follows: inhibitors of larval lipid processing in zebrafish, primary screen, whole organism, PED6 fluorescence, gall bladder and intestine (AID 686;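 active means a full or partial loss of lipid-probe fluorescence in the fish gall bladder, intestine or both, judged by eye; inactive means no fluorescence loss, or compound toxic to the fish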;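 further: larvae 5 to 7 days old with five fish per well; signal comes from phospholipase A2 cleavage of quenched PED6 carried via bile; overnight exposure to compound and PED6 before scoring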). Conditions: Zebrafish larvae PED6 lipid processing, fluorescence scoring; screened at 20 µM (by protocol). Put shortly:
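Doses: 20 µM single dose. Test system: live zebrafish larvae aged 5-7 days, whole organism. Quantity: five larvae per well. Measured by: By-eye fluorescence microscopy. Reagent: ingested quenched lipid PED6 at 100 nM. Read-out: visual per-well fluorescence inhibition score. Times: overnight exposure of larvae to compound plus PED6.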

Assay [9] in a line: loss of swimming-algae plug formation – whole organism, Chlamydomonas reinhardtii, WT vs cilia-less mutant, absorbance, 96-well, primary screen (AID 463189;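 active means inhibition at or above 50% relative to wild type and mutant plate controls; inactive means inhibition below 50%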;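 further: 0% = wild type cc124 cells in DMSO and 100% = ciliumless bld1 mutant cells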). Particulars: Chlamydomonas reinhardtii gravitaxis, OD600 absorbance, 2 days; at 10 µM; stronger effect = higher value.
Setting [10] is: measured here: cell density z-score.
Where [11] appears, read: measured here: nuclear c-Myc green intensity z-score.
The mark [12] stands for this setting: measured here: nuclear pErk red intensity z-score, stronger effect = higher value.

Dual specificity protein phosphatase 6 (Homo sapiens), sequence (Q16828 whole entry, looked up): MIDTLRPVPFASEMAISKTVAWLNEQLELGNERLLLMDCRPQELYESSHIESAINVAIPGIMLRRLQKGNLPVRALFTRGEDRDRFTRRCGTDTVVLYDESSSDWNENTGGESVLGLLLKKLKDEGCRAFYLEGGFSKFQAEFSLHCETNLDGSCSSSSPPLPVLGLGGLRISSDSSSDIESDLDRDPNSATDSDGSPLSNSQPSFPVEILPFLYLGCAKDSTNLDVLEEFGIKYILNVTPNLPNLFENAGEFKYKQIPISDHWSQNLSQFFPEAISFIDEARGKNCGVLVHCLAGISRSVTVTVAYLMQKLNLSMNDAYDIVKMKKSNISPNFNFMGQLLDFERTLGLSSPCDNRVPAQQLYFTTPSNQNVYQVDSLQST

One may read the inhibition as the drop in the measured response relative to a control, in per cent. In the case of `Cn1c(=O)[nH]c(=O)c2c1nc(Br)n2CCSc1nnnn1-c1ccccc1`, the cell count in [1] turned out to be 639. Moreover, the inhibition was 0.9% (inactive) in [1], -40.4% (inactive) in assay [2], 3.42% (inactive) in assay [4] and 27.6% (inactive) in assay [9]. Besides, the nuclei count in [2] turned out to be 177%. Besides, the z-score is -0.541 in assay [3] (setting [10]), -0.392 in assay [3] (setting [11]) and 1.24 in [3] (setting [12]). In addition, the results for the fluorescence slope in [5] and in assay [7] were -0.384 (inactive) and 0.00586 (inactive), respectively. Further, the NADPH fluorescence slope in assay [6] is -4e-05 (inactive). Moreover, in assay [8], the call was inactive.

With `COc1ccc(CSC2=NCCN2)cc1Cl`, in [1], the cell count turned out to be 382. The inhibition in assay [1] was -2.2% (inactive); in assay [2] it was -95.2% (inactive); in [4] it was 9.42% (inactive); in assay [9] it was 143% (active). In assay [2], this compound yielded a nuclei count of 83.1%. Further, the z-score in assay [3] (setting [10]) was -0.238; in assay [3] (setting [11]), 2.09; in [3] (setting [12]), 0.748. Further, the results for the fluorescence slope in [5] and in [7] were -0.459 (inactive) and 0.00397 (inactive), respectively. Also, the NADPH fluorescence slope in [6] is -7e-05 (inactive). In addition, the compound was classed as inactive in [8].

With `CC1(C)Cc2c(C#N)c(N3CCN(C(=O)c4ccco4)CC3)nc(-c3ccco3)c2CS1`, the cell count in assay [1] was 639. Besides, the inhibition was -0.1% (inactive) in assay [1], -82.6% (inactive) in assay [2], -4.27% (inactive) in assay [4] and 3.99% (inactive) in assay [9]. The compound also showed a nuclei count in assay [2] of 138%. Moreover, the values for the z-score in assay [3] (setting [10]), in assay [3] (setting [11]) and in assay [3] (setting [12]) were -1.4, -0.121 and -2.48, respectively. The fluorescence slope is -0.464 (inactive) in assay [5] and 0.00584 (inactive) in [7]. The NADPH fluorescence slope in [6] is -6.6e-05 (inactive). For the same compound, in assay [8], the outcome was inactive.

`Cc1cc(CCC(=O)O)c(C)cc1CCC(=O)O`: the cell count in [1] is 593. Besides, the inhibition was 0.2% (inactive) in assay [1], -64.2% (inactive) in [2], 5.35% (inactive) in assay [4] and 1.89% (inactive) in assay [9]. The nuclei count in assay [2] turned out to be 149%. Moreover, the z-score is 0.485 in assay [3] (setting [10]), 1.16 in assay [3] (setting [11]) and -0.56 in [3] (setting [12]). For the same compound, the fluorescence slope in [5] is -0.452 (inactive); in [7], 0.00588 (inactive). Moreover, the NADPH fluorescence slope in [6] is -0.000105 (inactive). In addition, the call in assay [8] was inactive.

`c1ccc(-n2c(Cc3cccnc3)nc3cnccc32)cc1`: the cell count in [1] came to 581. Moreover, the inhibition is -2.4% (inactive) in [1], 48.6% (inactive) in assay [2], -6.48% (inactive) in [4] and 1.93% (inactive) in [9]. For the same compound, the nuclei count in [2] came to 107%. Moreover, the z-score in assay [3] (setting [10]) is -0.422; in assay [3] (setting [11]) it was -1.1; in assay [3] (setting [12]), -1.28. The fluorescence slope in [5] is -0.468 (inactive); in assay [7] it was 0.00562 (inactive). Moreover, in [6], the NADPH fluorescence slope was -5.8e-05 (inactive). The compound was called inactive in assay [8].

Regarding `CCCCSc1nc(O)c(C2OC(=O)c3c2ccc(OC)c3OC)c(=O)n1C` (stereo unspecified), the cell count in assay [1] was determined as 559. Besides, the inhibition is 1.9% (inactive) in [1], 57.7% (active) in assay [2], 9.91% (inactive) in assay [4] and 32.4% (inactive) in assay [9]. In assay [2], this compound showed a nuclei count of 95.8%. For the same compound, the z-score was -2.21 in [3] (setting [10]), -0.0853 in assay [3] (setting [11]) and 0.751 in assay [3] (setting [12]). For the same compound, the fluorescence slope in [5] was -0.372 (inactive); in [7], 0.00535 (inactive). For the same compound, the NADPH fluorescence slope in assay [6] is -2.3e-05 (inactive). Besides, in assay [8], the compound was classed as inactive.

For the compound `CC(=O)Nc1ccc(OC(=O)CC2SC(=O)NC2=O)cc1` (stereo unspecified), in [1], the cell count was determined as 552. Also, the inhibition was -6.8% (inactive) in assay [1], -32.3% (inactive) in assay [2], -2.91% (inactive) in assay [4] and -6.84% (inactive) in assay [9]. In assay [2], this compound registered a nuclei count of 97.7%. Besides, the values for the z-score in assay [3] (setting [10]), in [3] (setting [11]) and in [3] (setting [12]) were -1.89, 0.746 and -1.34, respectively. Also, the fluorescence slope is -0.469 (inactive) in [5] and 0.00549 (inactive) in assay [7]. Also, the NADPH fluorescence slope in [6] was -3.2e-05 (inactive). Besides, the call in [8] was inactive.
